Our source for the residual activity and inhibition values is ChEMBL document CHEMBL1681705, “Optimisation of ITK inhibitors through successive iterative design cycles” (Bioorg Med Chem Lett, 2011).

Experiment [1] concerns the target Serine/threonine-protein kinase 33 (Homo sapiens) (UniProt Q9BYT3). In words: Inhibition of STK33 at 1 uM; values are per cent of control.
Experiment [2] deals with T1, Ephrin type-A receptor 1 (Homo sapiens) (UniProt P21709).
T1 sequence (whole entry): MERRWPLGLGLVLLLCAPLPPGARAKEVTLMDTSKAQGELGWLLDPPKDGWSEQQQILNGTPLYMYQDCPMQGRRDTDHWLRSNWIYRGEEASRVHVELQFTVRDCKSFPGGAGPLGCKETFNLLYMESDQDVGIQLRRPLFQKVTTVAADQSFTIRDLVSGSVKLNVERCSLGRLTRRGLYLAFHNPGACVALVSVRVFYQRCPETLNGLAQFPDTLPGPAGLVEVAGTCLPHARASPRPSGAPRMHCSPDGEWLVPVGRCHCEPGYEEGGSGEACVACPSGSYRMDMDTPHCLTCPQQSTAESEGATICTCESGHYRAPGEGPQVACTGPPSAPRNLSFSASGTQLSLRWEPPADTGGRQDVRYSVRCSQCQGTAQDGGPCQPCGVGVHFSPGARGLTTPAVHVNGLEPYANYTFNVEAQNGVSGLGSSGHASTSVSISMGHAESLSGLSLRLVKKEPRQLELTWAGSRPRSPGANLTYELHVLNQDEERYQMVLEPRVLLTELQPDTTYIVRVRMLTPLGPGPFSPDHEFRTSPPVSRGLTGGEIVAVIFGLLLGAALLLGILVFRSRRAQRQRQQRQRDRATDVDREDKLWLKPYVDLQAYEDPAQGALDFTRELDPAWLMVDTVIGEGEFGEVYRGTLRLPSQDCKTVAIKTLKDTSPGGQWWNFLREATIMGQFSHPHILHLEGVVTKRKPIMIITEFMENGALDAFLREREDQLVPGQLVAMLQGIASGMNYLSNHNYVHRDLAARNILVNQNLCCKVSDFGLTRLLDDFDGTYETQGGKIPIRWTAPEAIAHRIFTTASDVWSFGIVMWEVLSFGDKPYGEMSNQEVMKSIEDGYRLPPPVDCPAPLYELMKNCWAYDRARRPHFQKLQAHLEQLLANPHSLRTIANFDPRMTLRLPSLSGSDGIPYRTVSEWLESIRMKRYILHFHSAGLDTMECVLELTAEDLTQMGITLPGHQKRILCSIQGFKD
The experiment can be described thus: Inhibition of EphA1 at 1 uM; values are per cent of control.

Experiment [3] concerns the target Tyrosine-protein kinase HCK (Homo sapiens) (UniProt P08631). In words: Inhibition of Hck at 1 uM; values are per cent of control.
In experiment [4] the target is MAP kinase-activated protein kinase 2 (Homo sapiens) (UniProt P49137). The experiment can be described thus: Inhibition of MAPKAP-K2 at 0.1 uM; values are per cent of control.
Chain of MAP kinase-activated protein kinase 2 (Homo sapiens) (P49137 whole entry, looked up): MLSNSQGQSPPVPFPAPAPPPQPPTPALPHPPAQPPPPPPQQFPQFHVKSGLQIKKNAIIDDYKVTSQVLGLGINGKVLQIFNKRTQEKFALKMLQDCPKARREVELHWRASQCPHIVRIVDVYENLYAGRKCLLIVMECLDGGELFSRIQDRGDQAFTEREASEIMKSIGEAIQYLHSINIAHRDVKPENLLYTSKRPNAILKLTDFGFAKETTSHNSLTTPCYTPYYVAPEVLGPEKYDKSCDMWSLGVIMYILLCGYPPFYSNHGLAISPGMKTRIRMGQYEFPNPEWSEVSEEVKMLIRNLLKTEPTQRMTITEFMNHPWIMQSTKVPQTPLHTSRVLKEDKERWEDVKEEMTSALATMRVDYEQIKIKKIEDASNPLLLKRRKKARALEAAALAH
Experiment [5] concerns the target MAP kinase-interacting serine/threonine-protein kinase 2 (Homo sapiens) (UniProt Q9HBH9). In words: Inhibition of Mnk2 at 0.1 uM; values are per cent of control.
The target in experiment [6] is Proto-oncogene tyrosine-protein kinase Src (Homo sapiens) (UniProt P12931). In words: Inhibition of c-SRC at 1 uM; values are per cent of control.
Chain of Proto-oncogene tyrosine-protein kinase Src (Homo sapiens) (P12931 2-536 limits assumed): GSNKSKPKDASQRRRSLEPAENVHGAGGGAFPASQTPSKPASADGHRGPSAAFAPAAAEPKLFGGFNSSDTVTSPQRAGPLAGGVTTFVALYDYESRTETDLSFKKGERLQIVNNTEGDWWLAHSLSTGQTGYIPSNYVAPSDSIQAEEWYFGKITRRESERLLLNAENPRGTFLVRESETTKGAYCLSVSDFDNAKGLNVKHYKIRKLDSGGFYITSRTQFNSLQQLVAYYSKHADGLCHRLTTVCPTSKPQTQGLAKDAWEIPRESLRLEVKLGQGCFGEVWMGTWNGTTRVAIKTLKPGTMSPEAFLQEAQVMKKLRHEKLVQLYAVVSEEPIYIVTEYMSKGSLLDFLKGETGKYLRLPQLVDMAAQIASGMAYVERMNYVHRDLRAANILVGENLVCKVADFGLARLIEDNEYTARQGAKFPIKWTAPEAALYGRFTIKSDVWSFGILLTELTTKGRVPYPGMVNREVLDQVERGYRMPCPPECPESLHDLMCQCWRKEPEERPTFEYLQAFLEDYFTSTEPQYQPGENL
Experiment [7] deals with T2, Dual specificity mitogen-activated protein kinase kinase 7 (Homo sapiens) (UniProt O14733).
T2 sequence (whole entry): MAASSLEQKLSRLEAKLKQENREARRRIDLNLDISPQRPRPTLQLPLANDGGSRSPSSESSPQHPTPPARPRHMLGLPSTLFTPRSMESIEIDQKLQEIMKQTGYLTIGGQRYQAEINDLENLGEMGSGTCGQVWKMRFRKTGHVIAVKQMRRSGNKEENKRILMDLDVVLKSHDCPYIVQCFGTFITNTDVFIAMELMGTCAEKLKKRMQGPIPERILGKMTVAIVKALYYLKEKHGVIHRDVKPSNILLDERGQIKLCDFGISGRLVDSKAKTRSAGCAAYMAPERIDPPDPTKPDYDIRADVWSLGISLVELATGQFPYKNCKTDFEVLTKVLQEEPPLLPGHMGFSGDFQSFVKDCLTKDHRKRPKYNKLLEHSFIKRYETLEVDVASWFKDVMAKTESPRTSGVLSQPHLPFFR
In words: Inhibition of MKK7beta at 1 uM. Summed up: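 Single-point screen within a 108-kinase selectivity panel. Each kinase was tested with inhibitor at 0.1 and 1.0 micromolar, and activity was recorded as percent inhibition.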

Experiment [8] deals with T3, Protein kinase C epsilon type (Homo sapiens) (UniProt Q02156).
T3 sequence (whole entry): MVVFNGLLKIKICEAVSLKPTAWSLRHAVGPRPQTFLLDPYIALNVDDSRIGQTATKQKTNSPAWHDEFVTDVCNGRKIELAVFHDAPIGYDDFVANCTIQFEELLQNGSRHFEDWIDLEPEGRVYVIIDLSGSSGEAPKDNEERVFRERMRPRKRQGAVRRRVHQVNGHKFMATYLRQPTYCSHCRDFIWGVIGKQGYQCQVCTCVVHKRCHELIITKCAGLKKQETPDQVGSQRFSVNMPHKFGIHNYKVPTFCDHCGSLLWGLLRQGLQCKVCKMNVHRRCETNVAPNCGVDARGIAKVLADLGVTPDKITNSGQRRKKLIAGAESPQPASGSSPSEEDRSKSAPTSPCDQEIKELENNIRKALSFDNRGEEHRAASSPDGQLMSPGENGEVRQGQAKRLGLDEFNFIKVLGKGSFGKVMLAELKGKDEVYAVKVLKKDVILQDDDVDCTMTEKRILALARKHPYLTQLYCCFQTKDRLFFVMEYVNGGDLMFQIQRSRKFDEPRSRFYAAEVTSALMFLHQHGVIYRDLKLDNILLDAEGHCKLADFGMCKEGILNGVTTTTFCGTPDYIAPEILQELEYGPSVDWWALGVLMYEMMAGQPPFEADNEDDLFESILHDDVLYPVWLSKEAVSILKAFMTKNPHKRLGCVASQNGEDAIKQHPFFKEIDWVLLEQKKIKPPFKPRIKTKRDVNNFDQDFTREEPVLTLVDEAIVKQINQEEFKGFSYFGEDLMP
The experiment can be described thus: Inhibition of PKCepsilon at 1 uM; values are per cent of control.

Experiment [9] deals with Serine/threonine-protein kinase MARK1 (Homo sapiens) (UniProt Q9P0L2). The experiment can be described thus: Inhibition of MARK1 at 0.1 uM; values are per cent of control.
Chain of Serine/threonine-protein kinase MARK1 (Homo sapiens) (Q9P0L2 whole entry, looked up): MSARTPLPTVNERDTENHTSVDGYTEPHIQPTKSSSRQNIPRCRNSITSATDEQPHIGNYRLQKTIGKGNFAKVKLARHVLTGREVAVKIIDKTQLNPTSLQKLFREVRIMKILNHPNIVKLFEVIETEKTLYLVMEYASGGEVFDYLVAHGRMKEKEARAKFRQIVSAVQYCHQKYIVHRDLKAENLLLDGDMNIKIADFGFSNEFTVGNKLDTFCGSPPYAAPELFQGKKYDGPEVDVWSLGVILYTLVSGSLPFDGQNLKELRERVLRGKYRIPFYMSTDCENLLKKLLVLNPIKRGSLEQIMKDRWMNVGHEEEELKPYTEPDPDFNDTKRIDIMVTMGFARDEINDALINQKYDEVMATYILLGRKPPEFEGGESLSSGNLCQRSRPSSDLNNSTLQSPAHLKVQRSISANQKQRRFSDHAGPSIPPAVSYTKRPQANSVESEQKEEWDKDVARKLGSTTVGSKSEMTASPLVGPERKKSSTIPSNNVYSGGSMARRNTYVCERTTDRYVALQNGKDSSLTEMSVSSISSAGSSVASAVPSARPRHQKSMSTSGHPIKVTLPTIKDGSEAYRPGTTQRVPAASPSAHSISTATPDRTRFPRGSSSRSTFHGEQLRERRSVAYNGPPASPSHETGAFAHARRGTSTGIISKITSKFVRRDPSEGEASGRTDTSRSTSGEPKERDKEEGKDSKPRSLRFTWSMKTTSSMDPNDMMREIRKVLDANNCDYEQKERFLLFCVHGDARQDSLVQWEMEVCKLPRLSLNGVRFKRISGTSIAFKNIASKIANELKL
The target in experiment [10] is Death-associated protein kinase 2 (Homo sapiens) (UniProt Q9UIK4). The experiment can be described thus: Inhibition of DAPK2 at 0.1 uM; values are per cent of control.
Chain of Death-associated protein kinase 2 (Homo sapiens) (Q9UIK4 whole entry, looked up): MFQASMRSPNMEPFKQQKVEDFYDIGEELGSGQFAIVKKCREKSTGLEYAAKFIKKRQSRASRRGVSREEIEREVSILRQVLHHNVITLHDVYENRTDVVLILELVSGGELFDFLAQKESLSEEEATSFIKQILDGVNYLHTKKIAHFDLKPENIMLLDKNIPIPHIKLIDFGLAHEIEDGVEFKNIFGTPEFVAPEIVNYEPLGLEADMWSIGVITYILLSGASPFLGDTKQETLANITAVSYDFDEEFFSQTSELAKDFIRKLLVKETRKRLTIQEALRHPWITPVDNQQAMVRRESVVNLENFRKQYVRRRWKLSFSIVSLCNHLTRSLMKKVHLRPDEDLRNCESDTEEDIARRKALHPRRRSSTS

Chain of Serine/threonine-protein kinase 33 (Homo sapiens) (Q9BYT3 whole entry, looked up): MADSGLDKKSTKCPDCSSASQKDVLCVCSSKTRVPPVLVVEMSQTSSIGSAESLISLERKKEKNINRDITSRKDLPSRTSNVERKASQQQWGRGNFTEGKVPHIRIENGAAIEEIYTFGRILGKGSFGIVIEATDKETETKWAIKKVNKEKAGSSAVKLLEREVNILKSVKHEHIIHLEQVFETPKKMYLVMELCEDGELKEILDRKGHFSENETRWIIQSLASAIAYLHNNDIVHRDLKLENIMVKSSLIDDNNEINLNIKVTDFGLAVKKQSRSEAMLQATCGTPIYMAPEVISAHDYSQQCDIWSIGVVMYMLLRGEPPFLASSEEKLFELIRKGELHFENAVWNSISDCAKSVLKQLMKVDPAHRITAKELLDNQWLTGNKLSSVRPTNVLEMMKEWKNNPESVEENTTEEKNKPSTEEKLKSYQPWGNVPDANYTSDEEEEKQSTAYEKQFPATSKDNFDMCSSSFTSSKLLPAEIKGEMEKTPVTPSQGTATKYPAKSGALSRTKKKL
Chain of MAP kinase-interacting serine/threonine-protein kinase 2 (Homo sapiens) (Q9HBH9 whole entry, looked up): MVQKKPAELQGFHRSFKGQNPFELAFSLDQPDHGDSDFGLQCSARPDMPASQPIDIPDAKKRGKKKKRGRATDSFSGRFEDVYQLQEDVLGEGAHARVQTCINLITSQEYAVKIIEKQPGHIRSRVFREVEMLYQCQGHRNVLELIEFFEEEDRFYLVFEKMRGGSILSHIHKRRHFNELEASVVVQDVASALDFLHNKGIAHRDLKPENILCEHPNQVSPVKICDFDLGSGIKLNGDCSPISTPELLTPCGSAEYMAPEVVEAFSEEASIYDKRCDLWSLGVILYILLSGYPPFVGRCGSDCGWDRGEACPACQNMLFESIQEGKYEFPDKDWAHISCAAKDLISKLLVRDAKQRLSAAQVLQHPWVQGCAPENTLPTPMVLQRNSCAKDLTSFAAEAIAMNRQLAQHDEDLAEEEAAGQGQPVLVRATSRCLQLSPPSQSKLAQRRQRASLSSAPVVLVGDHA
Chain of Tyrosine-protein kinase HCK (Homo sapiens) (P08631 2-526 limits assumed): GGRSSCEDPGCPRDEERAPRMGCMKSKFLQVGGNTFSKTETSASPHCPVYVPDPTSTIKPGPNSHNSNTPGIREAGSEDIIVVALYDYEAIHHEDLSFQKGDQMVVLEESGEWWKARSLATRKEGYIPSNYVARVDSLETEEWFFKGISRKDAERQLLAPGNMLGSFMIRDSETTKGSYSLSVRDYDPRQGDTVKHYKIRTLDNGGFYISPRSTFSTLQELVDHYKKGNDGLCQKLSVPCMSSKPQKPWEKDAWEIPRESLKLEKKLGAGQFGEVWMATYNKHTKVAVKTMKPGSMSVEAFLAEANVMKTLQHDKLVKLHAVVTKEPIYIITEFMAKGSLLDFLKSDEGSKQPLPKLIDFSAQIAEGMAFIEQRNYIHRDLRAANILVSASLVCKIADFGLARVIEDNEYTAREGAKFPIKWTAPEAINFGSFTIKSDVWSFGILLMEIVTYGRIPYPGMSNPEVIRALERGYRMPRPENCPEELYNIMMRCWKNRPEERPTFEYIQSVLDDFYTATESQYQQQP

In general, inhibition refers to the share of the control response that was lost under treatment. A high value points to strong suppression. As for `Cc1ccc2cc(-c3n[nH]c4ccc(NC5CCNC5)cc34)[nH]c2c1` (stereo not given), the residual activity in experiment [1] is 6%; in experiment [2], 5%; in experiment [3] it was 0%; in experiment [4], 98%; in [5], 52%; in experiment [6] it was 5%. Further, the results for the residual activity in experiment [8], in experiment [9] and in experiment [10] were 21%, 5% and 91%, respectively. This compound registered an inhibition in experiment [7] of 52%.
With `Cc1ccc2cc(-c3n[nH]c4ccc(NC5CCN(Cc6ccccc6)CC5)cc34)[nH]c2c1`, the residual activity in experiment [1] is 4%; in experiment [2], 12%; in experiment [3], 7%; in [4], 104%; in experiment [5], 101%; in experiment [6], 1%. The residual activity in experiment [8] was 67%; in [9], 53%; in experiment [10], 106%. Moreover, the inhibition in [7] came out at 95%.
